# ChEMBL document CHEMBL2057168, “(1aR,5aR)1a,3,5,5a-Tetrahydro-1H-2,3-diaza-cyclopropa[a]pentalene-4-carboxylic acid (MK-1903): a potent GPR109a agonist that lowers free fatty acids in humans” (J Med Chem, 2012)
# The source made the active and inactive calls. The rule behind the calls is not given here.
# Tests used:
# [1] = target: Hydroxycarboxylic acid receptor 3 (Homo sapiens) (UniProt P49019); assay: Agonist activity at human GPR109b assessed as decrease in forskolin-stimulated cAMP production by HTRF assay; type: functional
# Sequence of Hydroxycarboxylic acid receptor 3 (Homo sapiens) (P49019 whole entry): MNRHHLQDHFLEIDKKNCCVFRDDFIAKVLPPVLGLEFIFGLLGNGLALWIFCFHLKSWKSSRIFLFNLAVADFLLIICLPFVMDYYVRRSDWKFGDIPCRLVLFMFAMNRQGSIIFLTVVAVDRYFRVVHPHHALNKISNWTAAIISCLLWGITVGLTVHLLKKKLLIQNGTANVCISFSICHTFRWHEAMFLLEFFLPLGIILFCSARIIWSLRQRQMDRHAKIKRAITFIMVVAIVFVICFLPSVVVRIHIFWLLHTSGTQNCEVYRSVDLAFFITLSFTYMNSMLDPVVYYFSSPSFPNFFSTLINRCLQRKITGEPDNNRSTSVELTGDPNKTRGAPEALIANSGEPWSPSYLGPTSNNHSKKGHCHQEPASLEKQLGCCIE
# Rattus norvegicus [2] = assay: Dose normalized AUC in Sprague-Dawley rat at 10 mg/kg, po; type: ADME, organism-based; set-up: dose 10 mg/kg, route oral; conditions: in vivo
# Method in brief: (§1)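 Male Sprague-Dawley rats were dosed at 10 mg/kg po or 2 mg/kg iv in 80% PEG400/20% phosphate-buffered saline, fasted overnight before the oral dose. Jugular blood was sampled serially from 0.25 to 21 h over 24 h, and heparinized plasma was prepared. Drug was assayed by HPLC/MS/MS (quantitation range 1–2000 ng/mL).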
# [3] = Volume of distribution in mouse; type: ADME, organism-based; conditions: in vivo
# [4] = Volume of distribution in Sprague-Dawley rat at 2 mg/kg, iv; type: ADME, organism-based; set-up: dose 2 mg/kg, route intravenous; conditions: in vivo
# Method in brief: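 Male Sprague–Dawley rats dosed iv at 2 mg/kg in 80% PEG400/20% phosphate buffered saline. Jugular vein blood was serially sampled over 24 h, and plasma was prepared from sodium heparin blood. Plasma was analysed by HPLC/MS/MS (LLOQ 1 ng/mL, ULOQ 2000 ng/mL).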
# Cytochrome P450 3A4 = Cytochrome P450 3A4 (Homo sapiens, UniProt P08684); assay: Activity at CYP3A4; type: ADME
# Sequence of Cytochrome P450 3A4 (P08684 whole entry): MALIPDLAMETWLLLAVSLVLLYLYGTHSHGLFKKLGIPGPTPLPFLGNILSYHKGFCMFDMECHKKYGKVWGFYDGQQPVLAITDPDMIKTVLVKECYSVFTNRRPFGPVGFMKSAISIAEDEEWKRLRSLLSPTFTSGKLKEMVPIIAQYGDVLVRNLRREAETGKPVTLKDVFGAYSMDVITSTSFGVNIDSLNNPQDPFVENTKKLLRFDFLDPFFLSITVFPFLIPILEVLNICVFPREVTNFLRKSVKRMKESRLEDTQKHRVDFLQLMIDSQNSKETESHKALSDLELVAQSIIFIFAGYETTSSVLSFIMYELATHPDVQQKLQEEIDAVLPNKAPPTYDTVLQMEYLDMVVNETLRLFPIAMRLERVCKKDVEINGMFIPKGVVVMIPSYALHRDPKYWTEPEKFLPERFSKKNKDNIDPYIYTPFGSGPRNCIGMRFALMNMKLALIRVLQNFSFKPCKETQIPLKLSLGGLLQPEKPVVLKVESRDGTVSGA
# Canis familiaris [5] = assay: Dose normalized Cmax in po dosed dog; type: ADME, organism-based, Canis lupus familiaris; conditions: in vivo
# [6] = Blood clearance in mouse; type: ADME, organism-based; conditions: whole blood
# Method in brief: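 Pharmacokinetics across species; for mice, clearance determined in blood rather than plasma following dosing.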
# [7] = Volume of distribution in dog; type: ADME, organism-based, Canis lupus familiaris; conditions: in vivo
# [8] = Terminal half life in mouse; type: ADME, organism-based; conditions: in vivo, read-out: beta t1/2 (converted)
# Cytochrome P450 2D6 = Cytochrome P450 2D6 (Homo sapiens, UniProt P10635); assay: Activity at CYP2D6; type: ADME
# Sequence of Cytochrome P450 2D6 (P10635 whole entry): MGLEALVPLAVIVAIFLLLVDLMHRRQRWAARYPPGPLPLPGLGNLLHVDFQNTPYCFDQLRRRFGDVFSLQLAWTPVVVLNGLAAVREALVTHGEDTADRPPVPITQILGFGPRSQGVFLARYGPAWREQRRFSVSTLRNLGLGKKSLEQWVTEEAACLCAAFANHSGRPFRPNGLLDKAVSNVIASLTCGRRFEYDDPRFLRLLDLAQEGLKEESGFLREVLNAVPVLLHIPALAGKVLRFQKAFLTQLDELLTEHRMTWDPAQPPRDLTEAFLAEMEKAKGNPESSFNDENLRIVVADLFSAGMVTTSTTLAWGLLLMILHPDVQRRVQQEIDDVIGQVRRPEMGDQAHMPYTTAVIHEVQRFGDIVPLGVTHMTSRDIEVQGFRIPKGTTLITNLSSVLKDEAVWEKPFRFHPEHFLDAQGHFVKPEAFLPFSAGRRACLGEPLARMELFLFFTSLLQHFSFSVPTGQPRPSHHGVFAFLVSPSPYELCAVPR
# Rattus norvegicus [9] = assay: Antidyslipedic activity in fasted Sprague-Dawley rat assessed as decrease in free fatty acid level at 0.01 to 100 mg/kg, po by NEFA C-free fatty acid assay; type: functional; set-up: scale not given: the % may be the effect or the level left; conditions: dose mg/kg 0.01-100
# Method in brief: (§2)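 Male Sprague-Dawley rats fasted, compound by oral gavage, serial plasma sampling after dosing for free fatty acids over a time course; vehicle-dosed control group.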
# [10] = Oral bioavailability in mouse; type: ADME, organism-based; conditions: in vivo
# Rattus norvegicus [11] = assay: Antidyslipedic activity in fasted Sprague-Dawley rat assessed as decrease in free fatty acid level at 0.1 to 30 mg/kg, po by NEFA C-free fatty acid assay; type: functional; set-up: scale not given: the % may be the effect or the level left; conditions: dose mg/kg 0.1-30; method in brief: as §2
# Cytochrome P450 2C9 = Cytochrome P450 2C9 (Homo sapiens, UniProt P11712); assay: Activity at CYP2C9; type: ADME
# Sequence of Cytochrome P450 2C9 (P11712 whole entry): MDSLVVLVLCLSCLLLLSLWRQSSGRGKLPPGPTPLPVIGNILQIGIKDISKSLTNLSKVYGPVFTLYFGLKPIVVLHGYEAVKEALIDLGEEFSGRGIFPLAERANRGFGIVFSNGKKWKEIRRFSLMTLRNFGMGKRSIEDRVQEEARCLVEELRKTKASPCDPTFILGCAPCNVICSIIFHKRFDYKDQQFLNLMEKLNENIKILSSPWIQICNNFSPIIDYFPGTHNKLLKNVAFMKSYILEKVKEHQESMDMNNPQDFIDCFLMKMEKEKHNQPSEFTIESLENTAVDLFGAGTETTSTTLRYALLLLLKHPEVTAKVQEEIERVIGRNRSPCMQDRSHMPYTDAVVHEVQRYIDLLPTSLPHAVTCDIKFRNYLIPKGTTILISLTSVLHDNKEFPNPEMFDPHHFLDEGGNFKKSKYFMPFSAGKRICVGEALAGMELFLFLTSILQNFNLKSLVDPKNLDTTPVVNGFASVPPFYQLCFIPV
# Rattus norvegicus [12] = assay: Dose normalized Cmax in Sprague-Dawley rat at 10 mg/kg, po; type: ADME, organism-based; set-up: dose 10 mg/kg, route oral; conditions: in vivo; method in brief: as §1
# [13] = Oral bioavailability in Sprague-Dawley rat at 10 mg/kg; type: ADME, organism-based; conditions: in vivo; method in brief: as §1
# Cytochrome P450 2C8 = target: T1, Cytochrome P450 2C8 (Homo sapiens, UniProt P10632); assay: Activity at CYP2C8; type: ADME
# T1 sequence (P10632 whole entry): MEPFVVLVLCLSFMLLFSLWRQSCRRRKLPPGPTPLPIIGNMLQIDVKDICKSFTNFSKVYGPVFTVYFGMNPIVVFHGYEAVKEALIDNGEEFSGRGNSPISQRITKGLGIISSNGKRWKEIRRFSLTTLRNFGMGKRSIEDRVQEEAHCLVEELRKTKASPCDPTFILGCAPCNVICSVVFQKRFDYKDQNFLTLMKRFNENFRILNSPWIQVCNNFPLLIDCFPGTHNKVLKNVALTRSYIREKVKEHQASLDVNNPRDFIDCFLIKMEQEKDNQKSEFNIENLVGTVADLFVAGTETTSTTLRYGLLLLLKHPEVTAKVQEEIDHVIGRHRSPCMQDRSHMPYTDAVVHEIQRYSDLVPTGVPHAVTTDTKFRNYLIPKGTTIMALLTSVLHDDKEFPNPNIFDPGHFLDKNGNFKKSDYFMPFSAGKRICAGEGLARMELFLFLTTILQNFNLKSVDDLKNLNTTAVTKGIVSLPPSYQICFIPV
# Mus musculus [14] = assay: Dose normalized Cmax in po dosed mouse; type: ADME, organism-based; conditions: in vivo
# [15] = Plasma clearance in Sprague-Dawley rat at 2 mg/kg, iv; type: ADME, organism-based; set-up: dose 2 mg/kg, route intravenous; method in brief: as §1
# Mus musculus [16] = assay: Dose normalized AUC in po dosed mouse; type: ADME, organism-based; conditions: in vivo
# [17] = Terminal half life in dog; type: ADME, organism-based, Canis lupus familiaris; conditions: in vivo, read-out: beta t1/2 (converted)
# [18] = Plasma clearance in dog; type: ADME, organism-based, Canis lupus familiaris
# Canis familiaris [19] = assay: Dose normalized AUC in po dosed dog; type: ADME, organism-based, Canis lupus familiaris; conditions: in vivo
# Mus musculus [20] = assay: Toxicity in C57/Bl6 mouse assessed as increase in cutaneous blood flow in ear at 100 mg/kg, ip after 5 mins relative to vehicle treated control by laser doppler flowmetry; type: organism-based; set-up: dose 100 mg/kg, route intraperitoneal; conditions: in vivo
# Method in brief: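 Male C57/Bl6 mice (8–10 weeks, ~25 g) anesthetized with Nembutal ip (80 mg/10 mL/kg). Ear perfusion recorded by laser Doppler imaging: 3 min baseline, then vehicle (PBS, 40% HPBCD or 0.5% methylcellulose) or compound given ip at 5 mL/kg through a preinserted syringe, with readings for ~15 min. Expressed as % change of perfusion over baseline.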
# [21] = Oral bioavailability in dog; type: ADME, organism-based, Canis lupus familiaris; conditions: in vivo
# [22] = Terminal half life in Sprague-Dawley rat at 2 mg/kg, iv; type: ADME, organism-based; set-up: dose 2 mg/kg, route intravenous; conditions: in vivo, read-out: beta t1/2 (converted); method in brief: as §1
# Rattus norvegicus [23] = assay: Antidyslipedic activity in fasted Sprague-Dawley rat assessed as decrease in free fatty acid level at 0.001 mg/kg, po by NEFA C-free fatty acid assay; type: functional, organism-based; set-up: dose 0.001 mg/kg; method in brief: as §2
smiles,measurement,setting,value
O=C(O)c1n[nH]c2c1C[C@@H]1[C@H]2[C@@H]1C1CC1 (racemic),Activity,[1],inactive
C[C@H]1[C@@H]2Cc3c(C(=O)O)n[nH]c3[C@H]12,Activity,[1],inactive
CCCCC[C@@H]1[C@@H]2Cc3c(C(=O)O)n[nH]c3[C@H]12 (racemic),Activity,[1],inactive
C=CC[C@H]1[C@@H]2Cc3c(C(=O)O)n[nH]c3[C@H]12 (racemic),Activity,[1],inactive
CC[C@H]1[C@@H]2Cc3c(C(=O)O)n[nH]c3[C@H]12 (racemic),Activity,[1],inactive
CC1(C)C2Cc3c(C(=O)O)n[nH]c3C21 (racemic),Activity,[1],inactive
C=C[C@@H]1[C@@H]2Cc3c(C(=O)O)n[nH]c3[C@H]12 (racemic),Activity,[1],inactive
C[C@@H]1[C@H]2Cc3c(C(=O)O)n[nH]c3[C@@H]12,Activity,[1],inactive
O=C(O)c1n[nH]c2c1C[C@H]1[C@@H](CC3CC3)[C@@H]21 (racemic; form 2),Activity,[1],inactive
C[C@@H]1[C@@H]2Cc3c(C(=O)O)n[nH]c3[C@H]12 [listing 1 of 2 here],AUC/dose,Rattus norvegicus [2],5.1 µM·kg·h/mg
same,Vd,[3],0.61 L/kg
same,Vd,[4],0.53 L/kg
same,Activity,Cytochrome P450 3A4,Not Active
same,Cmax/dose,Canis familiaris [5],26 µM·kg/mg
same,clearance,[6],35 mL/min/kg
same,Vd,[7],0.22 L/kg
same,half-life,[8],0.3 h
same,Activity,Cytochrome P450 2D6,Not Active
same,Activity,Rattus norvegicus [9],90%
same,bioavailability,[10],51%
same,Activity,Rattus norvegicus [11],90%
same,Activity,Cytochrome P450 2C9,Not Active
same,Cmax/dose,Rattus norvegicus [12],5 µM·kg/mg
same,bioavailability,[13],90%
same,Activity,Cytochrome P450 2C8,Not Active
same,Cmax/dose,Mus musculus [14],1.5 µM·kg/mg
same,clearance,[15],17 mL/min/kg
same,AUC/dose,Mus musculus [16],1.4 µM·kg·h/mg
same,half-life,[17],2.1 h
same,clearance,[18],2.4 mL/min/kg
same,AUC/dose,Canis familiaris [19],44.4 µM·kg·h/mg
same,Activity,Mus musculus [20],30%
same,bioavailability,[21],100%
same,half-life,[22],2.4 h
O=C(O)c1n[nH]c2c1C[C@H]1[C@@H](COc3ccccc3)[C@@H]21 (racemic),Activity,[1],inactive
COC[C@@H]1[C@@H]2Cc3c(C(=O)O)n[nH]c3[C@H]12 (racemic),Activity,[1],inactive
O=C(O)c1n[nH]c2c1C[C@H]1[C@@H](CC3CC3)[C@@H]21 (racemic; form 1),Activity,[1],inactive
C[C@@H]1[C@@H]2Cc3c(C(=O)O)n[nH]c3[C@H]12 [listing 2 of 2 here],Activity,[1],inactive
same,Activity,Rattus norvegicus [23],inactive
CC(C)CC[C@H]1[C@@H]2Cc3c(C(=O)O)n[nH]c3[C@H]12 (racemic),Activity,[1],inactive
CCCC[C@H]1[C@@H]2Cc3c(C(=O)O)n[nH]c3[C@H]12 (racemic),Activity,[1],inactive
O=C(O)c1cccnc1 [NIACIN],Activity,[1],inactive
same,Activity,Mus musculus [20],60%
CCCCC[C@H]1[C@@H]2Cc3c(C(=O)O)n[nH]c3[C@H]12 (racemic),Activity,[1],inactive
C[C@H]1[C@@H]2Cc3c(C(=O)O)n[nH]c3[C@H]12 (racemic),Activity,[1],inactive
C=C[C@H]1[C@@H]2Cc3c(C(=O)O)n[nH]c3[C@H]12 (racemic),Activity,[1],inactive
C[C@H]1[C@H]2Cc3c(C(=O)O)n[nH]c3[C@@H]12,Activity,[1],inactive
C1Cc2[nH]nc(-c3nn[nH]n3)c2C1,Activity,[1],inactive
CC[C@@H]1[C@@H]2Cc3c(C(=O)O)n[nH]c3[C@H]12 (racemic; form 1),Activity,[1],inactive
CCC[C@@H]1[C@@H]2Cc3c(C(=O)O)n[nH]c3[C@H]12 (racemic),Activity,[1],inactive
CC[C@@H]1[C@@H]2Cc3c(C(=O)O)n[nH]c3[C@H]12 (racemic; form 2),Activity,[1],inactive
CSC[C@@H]1[C@@H]2Cc3c(C(=O)O)n[nH]c3[C@H]12 (racemic),Activity,[1],inactive
CCOC[C@H]1[C@@H]2Cc3c(C(=O)O)n[nH]c3[C@H]12 (racemic),Activity,[1],inactive
CCOC[C@@H]1[C@@H]2Cc3c(C(=O)O)n[nH]c3[C@H]12 (racemic),Activity,[1],inactive
O=C(O)c1n[nH]c2c1C[C@H]1[C@H](Cc3ccccc3)[C@@H]21 (racemic),Activity,[1],inactive
CC(C)[C@@H]1[C@@H]2Cc3c(C(=O)O)n[nH]c3[C@@H]21 (racemic),Activity,[1],inactive
CC(C)C[C@@H]1[C@@H]2Cc3c(C(=O)O)n[nH]c3[C@H]12 (racemic),Activity,[1],inactive
CC(C)C[C@H]1[C@@H]2Cc3c(C(=O)O)n[nH]c3[C@@H]21 (racemic),Activity,[1],inactive
C=CC[C@@H]1[C@@H]2Cc3c(C(=O)O)n[nH]c3[C@H]12 (racemic),Activity,[1],inactive
CCCC[C@@H]1[C@@H]2Cc3c(C(=O)O)n[nH]c3[C@H]12 (racemic),Activity,[1],inactive
CC(C)CC[C@@H]1[C@@H]2Cc3c(C(=O)O)n[nH]c3[C@H]12 (racemic),Activity,[1],inactive
O=C(O)c1n[nH]c2c1CC1CC21 (racemic),Activity,[1],inactive
CSC[C@H]1[C@@H]2Cc3c(C(=O)O)n[nH]c3[C@H]12 (racemic),Activity,[1],inactive
O=C(O)c1n[nH]c2c1C[C@H]1[C@H](c3ccccc3)[C@@H]21 (racemic),Activity,[1],inactive
COC[C@H]1[C@@H]2Cc3c(C(=O)O)n[nH]c3[C@H]12 (racemic),Activity,[1],inactive
C[C@@H]1[C@@H]2Cc3c(C(=O)O)n[nH]c3[C@H]12 (racemic),Activity,[1],inactive
CCC[C@H]1[C@@H]2Cc3c(C(=O)O)n[nH]c3[C@H]12 (racemic),Activity,[1],inactive
